In data set [1] the test system is Plasmodium berghei. In words: Antiplasmodial activity against Plasmodium berghei infected in Swiss Webster mouse assessed as mouse survival at 11 mg/kg, po dosed once daily for 4 consecutive days beginning 1 hr after initial infection and measured on day 11 post infection by Giemsa staining method. It counts as functional. In outline: (§1)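 Female Swiss Webster mice (about 20 g) infected ip with 6 × 10^6 P. berghei-infected erythrocytes. Oral gavage once daily for 4 days, starting 1 h after infection. Vehicle PEG300/propylene glycol/water (55/25/20 by weight). Giemsa-smear parasitemia counted daily from day 4. Mice euthanised above 50% parasitemia. Survival followed to day 21, 5 mice per dose, chloroquine 30 mg/kg as reference.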

Data set [2] in a line: AUC (0 to 2 hrs) in CD1 mouse at 30 mg/kg, po by HPLC coupled to tandem mass spectrometry. It counts as ADME, organism-based. Further details: dose 30 mg/kg, time < 2 hr, route oral. As to conditions: in vivo. Put shortly:
(§2)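 Adult female CD-1 mice were dosed 10 mg/kg by iv injection or 30 mg/kg by oral gavage, with the compound in 100% saline. Blood samples were collected and drug content was measured by HPLC-tandem MS.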

Data set [3] relates to Plasmodium berghei. Briefly: Antiplasmodial activity against Plasmodium berghei infected in Swiss Webster mouse assessed as mouse survival at 33 mg/kg, po dosed once daily for 4 consecutive days beginning 1 hr after initial infection and measured on day 12 post infection by Giemsa staining method. It counts as functional. Put shortly:
(§3)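 Female Swiss Webster mice (about 20 g) were infected ip with 6 × 10^6 P. berghei-infected erythrocytes from a donor mouse. They were dosed by oral gavage once daily for 4 days, starting 1 h post-infection, in PEG 300/propylene glycol/water (55/25/20 by weight). Parasitemia was read daily on Giemsa smears from day 4, and mice were euthanized above 50% parasitemia. Percent survival was tracked to 21 days.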

Data set [4] in a line: Tmax in CD1 mouse at 30 mg/kg, po by HPLC coupled to tandem mass spectrometry. Type of data set: ADME, organism-based. The settings on record: in vivo. Put shortly: as §2
Data set [5] can be described thus: Clearance in CD1 mouse at 10 mg/kg, iv by HPLC coupled to tandem mass spectrometry. It counts as ADME, organism-based. The settings on record: in vivo. In outline: as §2
Data set [6] can be described thus: Terminal half life in CD1 mouse at 10 mg/kg, iv by HPLC coupled to tandem mass spectrometry. It counts as ADME, organism-based. As to conditions: in vivo, read-out: beta t1/2 (converted). In outline: as §2
A further data set deals with Plasmodium falciparum. Briefly: Antimalarial activity against chloroquine-sensitive Plasmodium falciparum 3D7 cultured in human erythrocytes incubated for 72 hrs by [3H]-hypoxanthine incorporation assay. It counts as functional, organism-based.
Data set [7] deals with Plasmodium berghei. Briefly: Antiplasmodial activity against Plasmodium berghei infected in Swiss Webster mouse assessed as mouse survival at 100 mg/kg, po dosed once daily for 4 consecutive days beginning 1 hr after initial infection and measured on day 20 post infection by Giemsa staining method. Type of data set: functional. Put shortly: as §1
The test system of data set [8] is Mus musculus. Briefly: AUC (0 to infinity) in CD1 mouse assessed as 5-(1-hydroxy-1,3-dihydrobenzo[c][1,2]oxaborol-6-yloxy)pyrazine-2-carboxylic acid level at 5 mg/kg, iv by HPLC coupled to tandem mass spectrometry. Type of data set: ADME, organism-based. As to conditions: in vivo. Further details: dose 5 mg/kg, route intravenous, time infinity. Put shortly: (§4)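 The parent ester was given to adult female CD-1 mice at 5 mg/kg, iv or by oral gavage, in PEG 400/dimethylacetamide/water (45/10/45, pH 5.8). Blood was sampled, and the acid formed from the ester in vivo was quantified by HPLC-tandem MS to derive its PK parameters.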

Data set [9] has as its system Mus musculus. Briefly: Terminal half life in CD1 mouse assessed as 5-(1-hydroxy-1,3-dihydrobenzo[c][1,2]oxaborol-6-yloxy)pyrazine-2-carboxylic acid level at 5 mg/kg, iv by HPLC coupled to tandem mass spectrometry. Type of data set: ADME, organism-based. The settings on record: in vivo. In outline: as §4
The test system of data set [10] is Plasmodium berghei. Briefly: Antiplasmodial activity against Plasmodium berghei infected in Swiss Webster mouse assessed as mouse survival at 3 mg/kg, po dosed once daily for 4 consecutive days beginning 1 hr after initial infection and measured on day 9 post infection by Giemsa staining method.
The subject of data set [11] is Mus musculus. Briefly: AUC (0 to infinity) in CD1 mouse assessed as 5-(1-hydroxy-1,3-dihydrobenzo[c][1,2]oxaborol-6-yloxy)pyrazine-2-carboxylic acid level at 5 mg/kg, po by HPLC coupled to tandem mass spectrometry. It counts as ADME, organism-based. Further details: dose 5 mg/kg, route oral, time infinity. As to conditions: in vivo. In outline: as §4
Another data set deals with Liver microsome. In words: Stability in human liver microsomes assessed as compound remaining at 1 uM incubated for 1 hr in presence of NADPH by LC/MS/MS method. Type of data set: ADME. In outline:
(§5)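 Compound at 1 μM final (from a 1 mg/mL DMSO stock) was incubated with mouse or human liver microsomes (0.5 mg/mL protein) in 100 mM potassium phosphate, pH 7.4, at 37 °C with shaking, with or without 1 mM NADPH. Samples were taken over 0–120 min and tested in duplicate. Reactions were quenched with cold acetonitrile plus internal standard and analyzed by LC/MS/MS.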
In general terms: Microsomes from liver hold many membrane-bound enzymes, among them those of drug oxidation.

Data set [12] relates to Plasmodium berghei. In words: Antiplasmodial activity against Plasmodium berghei infected in Swiss Webster mouse assessed as mouse survival at 33 mg/kg, po dosed once daily for 4 consecutive days beginning 1 hr after initial infection and measured on day 13 post infection by Giemsa staining method. Type of data set: functional. Put shortly:
as §3

Data set [13] deals with Mus musculus. In words: Oral bioavailability in CD1 mouse at 5 mg/kg by HPLC coupled to tandem mass spectrometry. It counts as ADME, organism-based. As to conditions: in vivo. In outline: (§6)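 Adult female CD-1 mice received 5 mg/kg by both the iv and the oral-gavage route. Two vehicles were used: PEG 400/dimethylacetamide/water (45/10/45, pH 5.8), or PEG 300/propylene glycol/water (55/25/20, pH 5.9). Blood samples were collected and drug was quantified by HPLC-tandem MS.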

Data set [14] relates to Plasmodium berghei. In words: Antiplasmodial activity against Plasmodium berghei infected in Swiss Webster mouse assessed as mouse survival at 100 mg/kg, po dosed once daily for 4 consecutive days beginning 1 hr after initial infection and measured on day 16 to 19 post infection by Giemsa staining method. It counts as functional. Put shortly: as §1
Data set [15] deals with Mus musculus. Briefly: Terminal half life in CD1 mouse assessed as 5-(1-hydroxy-1,3-dihydrobenzo[c][1,2]oxaborol-6-yloxy)pyrazine-2-carboxylic acid level at 5 mg/kg, po by HPLC coupled to tandem mass spectrometry. It counts as ADME, organism-based. The settings on record: in vivo. In outline:
as §4

Data set [16] in a line: Terminal half life in CD1 mouse at 5 mg/kg, iv by HPLC coupled to tandem mass spectrometry. Type of data set: ADME, organism-based. As to conditions: in vivo, read-out: beta t1/2 (converted). Put shortly: as §6
The subject of data set [17] is Plasmodium berghei. In words: Antiplasmodial activity against Plasmodium berghei infected in Swiss Webster mouse assessed as mouse survival at 3 mg/kg, po dosed once daily for 4 consecutive days beginning 1 hr after initial infection and measured on day 10 post infection by Giemsa staining method. It counts as functional. Put shortly:
as §1

For data set [18], the system named is Plasmodium berghei. Briefly: Antiplasmodial activity against Plasmodium berghei infected in Swiss Webster mouse assessed as mouse survival at 100 mg/kg, po dosed once daily for 4 consecutive days beginning 1 hr after initial infection and measured on day 13 post infection by Giemsa staining method. Type of data set: functional. In outline: as §1
For data set [19], the system named is Plasmodium berghei. In words: Antiplasmodial activity against Plasmodium berghei infected in Swiss Webster mouse assessed as mouse survival at 200 mg/kg, po dosed once daily for 4 consecutive days beginning 1 hr after initial infection and measured on day 10 post infection by Giemsa staining method. Type of data set: functional. In outline: as §1
For data set [20], the system named is Plasmodium berghei. In words: Antiplasmodial activity against Plasmodium berghei infected in Swiss Webster mouse assessed as mouse survival at 200 mg/kg, po dosed once daily for 4 consecutive days beginning 1 hr after initial infection and measured on day 6 post infection by Giemsa staining method. It counts as functional. In outline:
as §1

Data set [21] has as its system Plasmodium berghei. In words: Antiplasmodial activity against Plasmodium berghei infected in Swiss Webster mouse assessed as mouse survival at 200 mg/kg, po dosed once daily for 4 consecutive days beginning 1 hr after initial infection and measured on day 4 post infection by Giemsa staining method. It counts as functional. In outline:
as §1

Data set [22] in a line: Stability in mouse liver microsomes assessed as compound remaining at 1 uM incubated for 1 hr in absence of NADPH by LC/MS/MS method. Type of data set: ADME. In outline: as §5

Take `O=C(O)c1cnc(Oc2ccc3c(c2)B(O)OC3)cn1`: the survival at 11 mg/kg in the data set on Plasmodium berghei [1] stood at 20%. The exposure AUC(0-t) at 2 h in [2] is 8620 ng·h/mL. Further, in the data set with Plasmodium berghei [3], the survival at 33 mg/kg was found to be 0%. The Tmax in data set [4] stood at 15 min. The compound also had a clearance in data set [5] of 38.8 mL/min/kg. Besides, the half-life in [6] was 66 min. In the data set on Plasmodium falciparum, this compound had an IC50 of 300 nM.
Consider `COC(=O)c1cnc(Oc2ccc3c(c2)B(O)OC3)cn1`, for which the survival at 100 mg/kg is 0% with Plasmodium berghei [7], 20% in the data set with Plasmodium berghei [14] and 60% in the data set with Plasmodium berghei [18]. Also, the survival at 11 mg/kg with Plasmodium berghei [1] worked out at 80%. In addition, the AUC with Mus musculus [8] was found to be 990 ng·h/mL; with Mus musculus [11], 610 ng·h/mL. The figures for the “beta t1/2” value in the data set on Mus musculus [9] and in the data set on Mus musculus [15] were 7.8 min and 90 min, respectively. Further, the survival at 3 mg/kg with Plasmodium berghei [10] and in the data set on Plasmodium berghei [17] was 40% each time. In addition, the survival at 33 mg/kg is 20% in the data set with Plasmodium berghei [3] and 0% with Plasmodium berghei [12]. Besides, the Stability with Liver microsome is on record as 0%. In the data set with Mus musculus [13], this compound returned an F of 23%. Further, in data set [16], the half-life was 18 min.
With `NC(=O)c1cnc(Oc2ccc3c(c2)B(O)OC3)cn1`, the survival at 200 mg/kg in the data set with Plasmodium berghei [19] was 0%; in the data set with Plasmodium berghei [20], 100%; in the data set on Plasmodium berghei [21] it was 100%. Moreover, the Stability in the data set with Liver microsome is 87%; in data set [22], 100%. Further, the F with Mus musculus [13] is reported as 99%. In data set [16], the half-life is 24 min.

Broadly, the AUC(0-t) is exposure summed from dosing to a finite time, without extrapolation to infinity. The low end stands for less exposure, the high end for more exposure. The Tmax is the time from dosing to the highest level. Broadly, the clearance is a measure of how efficiently the substance is removed, as volume per time. A high value points to efficient removal. Broadly, the IC50 is the midpoint of a concentration-inhibition curve. The AUC is concentration integrated over time.

(Values after ChEMBL document CHEMBL3580633, “Benzoxaborole antimalarial agents. Part 4. Discovery of potent 6-(2-(alkoxycarbonyl)pyrazinyl-5-oxy)-1,3-dihydro-1-hydroxy-2,1-benzoxaboroles” (J Med Chem, 2015).)
